Assay results published in ChEMBL document CHEMBL2010787, “Design and synthesis of novel 5-phenyl-N-piperidine ethanone containing 4,5-dihydropyrazole derivatives as potential antitumor agents” (Eur J Med Chem, 2012).

Assays:
MGC-803 = experiment: Cytotoxicity against human MGC803 cells after 48 hrs by MTT assay; format: functional, cell-based; conditions: MGC-803, 48 h
In short: (§1)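 Log-phase tumor cells grown in RPMI 1640 with 10% FBS, diluted to 3 × 10⁴ cells/mL, and seeded in 96-well plates. Plates were held 24 h at 37 °C in 5% CO₂, then compounds were added at preset concentrations (6 wells each), with 5-fluorouracil as positive reference. After 48 h exposure, MTT in PBS (2.5 mg/mL) was added for 4 h. Formazan was dissolved in DMSO and read at 570 nm. IC50 is the concentration giving 50% survival; results are the mean of three experiments in triplicate.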

SGC-7901 = experiment: Cytotoxicity against human SGC7901 cells after 48 hrs by MTT assay; format: functional, cell-based; conditions: SGC-7901, 48 h; in short: as §1
Bcap37 = experiment: Cytotoxicity against human Bcap37 cells after 48 hrs by MTT assay; format: functional, cell-based; conditions: Bcap37, 48 h; in short: as §1
[1] = target: Telomerase reverse transcriptase (Homo sapiens, UniProt O14746); experiment: Inhibition of telomerase activity in human MGC803 cells after 24 hrs by TRAP-PCR-ELISA assay
Sequence of Telomerase reverse transcriptase (O14746 whole entry): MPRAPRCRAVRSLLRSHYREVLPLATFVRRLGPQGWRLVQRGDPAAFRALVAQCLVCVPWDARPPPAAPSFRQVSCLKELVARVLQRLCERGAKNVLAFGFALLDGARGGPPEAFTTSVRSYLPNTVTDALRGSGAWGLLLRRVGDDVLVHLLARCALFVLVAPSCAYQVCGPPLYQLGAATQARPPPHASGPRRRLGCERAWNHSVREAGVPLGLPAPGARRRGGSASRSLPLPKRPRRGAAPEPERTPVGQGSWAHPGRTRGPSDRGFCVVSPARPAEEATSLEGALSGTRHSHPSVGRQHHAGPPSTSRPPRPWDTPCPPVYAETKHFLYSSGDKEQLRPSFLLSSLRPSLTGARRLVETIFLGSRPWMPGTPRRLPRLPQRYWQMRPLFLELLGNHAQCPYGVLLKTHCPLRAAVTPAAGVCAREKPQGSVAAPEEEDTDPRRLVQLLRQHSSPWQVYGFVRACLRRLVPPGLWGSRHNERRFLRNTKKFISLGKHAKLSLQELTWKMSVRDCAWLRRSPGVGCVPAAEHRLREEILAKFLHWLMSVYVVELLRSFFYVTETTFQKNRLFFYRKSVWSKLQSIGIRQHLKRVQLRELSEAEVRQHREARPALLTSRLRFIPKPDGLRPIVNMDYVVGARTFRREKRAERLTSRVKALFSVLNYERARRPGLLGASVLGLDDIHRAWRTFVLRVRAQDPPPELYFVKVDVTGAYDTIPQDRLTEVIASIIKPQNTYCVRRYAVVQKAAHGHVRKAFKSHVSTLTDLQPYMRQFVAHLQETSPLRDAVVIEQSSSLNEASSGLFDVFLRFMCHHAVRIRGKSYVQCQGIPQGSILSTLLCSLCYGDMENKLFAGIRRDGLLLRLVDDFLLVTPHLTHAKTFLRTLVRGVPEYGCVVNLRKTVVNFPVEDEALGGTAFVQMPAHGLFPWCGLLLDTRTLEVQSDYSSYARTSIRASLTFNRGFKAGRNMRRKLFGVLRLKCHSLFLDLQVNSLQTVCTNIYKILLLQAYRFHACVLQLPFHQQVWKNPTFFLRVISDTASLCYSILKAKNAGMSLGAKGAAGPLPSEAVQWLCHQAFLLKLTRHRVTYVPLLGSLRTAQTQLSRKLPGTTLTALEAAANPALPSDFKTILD

SMILES	IC50 (MGC-803)	IC50 (SGC-7901)	IC50 (Bcap37)	IC50 [1]
CC1=NN(C(=O)CN2CCCCC2C(N)=O)C(c2ccccc2O)C1 (stereo not given)	38.8 µM	39.2 µM	41.1 µM	
CC[n+]1c(-c2ccccc2)c2cc(N)ccc2c2ccc(N)cc21 [HOMIDIUM BROMIDE]				2.47 µM
CC1=NN(C(=O)CN2CCCCC2[N+](=O)[O-])C(c2ccccc2O)C1 (stereo not given)	28.3 µM	30.7 µM	32.3 µM	42.1 µM
CC1=NN(C(=O)CN2CCC(O)CC2)C(c2ccccc2O)C1 (stereo not given)	4.12 µM	5.71 µM	18.7 µM	9.11 µM
CC1=NN(C(=O)CN2CCC(C(F)(F)F)CC2)C(c2ccccc2O)C1 (stereo not given)	2.64 µM	3.22 µM	8.55 µM	8.81 µM
CC1=NN(C(=O)CN2CCC(C)CC2)C(c2ccccc2O)C1 (stereo not given)	3.55 µM	4.6 µM	6.81 µM	5.99 µM
O=c1[nH]cc(F)c(=O)[nH]1 [FLUOROURACIL]	3.42 µM	7.11 µM	5.33 µM	
CC1=NN(C(=O)CN2CCCCC2C)C(c2ccccc2O)C1 (stereo not given)	11.7 µM	11.2 µM	16.3 µM	
O=C(CN1CCC(Br)CC1)N1N=C(c2cc3ccccc3oc2=O)CC1c1ccccc1 (stereo not given)	7.01 µM	10.3 µM	8.76 µM	4.11 µM
CCC1CCCCN1CC(=O)N1N=C(c2cc3ccccc3oc2=O)CC1c1ccccc1 (stereo not given)	8.71 µM	6 µM	7.3 µM	
CCC1CCCCN1CC(=O)N1N=C(C)CC1c1ccccc1O (stereo not given)	15.7 µM	12.9 µM	10.7 µM	
CC1CCN(CC(=O)N2N=C(c3cc4ccccc4oc3=O)CC2c2ccccc2)CC1 (stereo not given)	3.01 µM	4.7 µM	6.57 µM	2 µM
